TRPC6 act – mouse TRPC6 channel activators, primary screen, cell-based, HEK293, membrane potential dye | hit rate 0.13% among 310,000 | HEK293-TRPC6 membrane potential dye fluorescence; hits give high values | Short transient receptor potential channel 6 (Mus musculus), Q61143 | B-score at 10 µM;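 active = B-score of the integrated fluorescence ratio above library mean plus 3 SD, and starting fluorescence ratio within library mean plus 5 SD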;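 note: higher score means more depolarization so channel activation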
TRPC4 block – inhibitors of mouse TRPC4 channel, primary screen, Fluo4 calcium, HEK293 TRPC4beta/mu-opioid cells. Short transient receptor potential channel 4 (Mus musculus), Q9QUQ5. DAMGO-evoked Fluo4 calcium flux; hits give low values. B-score at 10 µM. hit rate 0.39% among 300,000;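 active = B-score over 3 SD under the library average, no early fluorescence shift, positive overall ratio signal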
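Assay system: TRPC4beta/mu-opioid receptor HEK293 cell line; compound dosing: single concentration per test compound; detection: Fluo4 Ca2+ flux fluorescence; evaluation: per-well B score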
TRPC4 agonist – activators of mouse TRPC4 channel, primary screen, Fluo4 calcium, HEK293 TRPC4beta/mu-opioid cells; Short transient receptor potential channel 4 (Mus musculus), Q9QUQ5; Fluo4 calcium fluorescence; hits give high values; B-score at 10 µM; hit rate 0.49% among 310,000; AID 2237, 2010;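 active = B-score above 5 SD of library B-scores, and initial fluorescence ratio not above library mean plus 5 SD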;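 note: positive B-score marks a calcium rise read as TRPC4 activation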
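Incubation: 45 min room-temperature Fluo4 loading, 110 s read / System: HEK293 cells stably co-expressing mouse TRPC4beta and mu-opioid receptor / Signal: Fluo4 fluorescence, kinetic / Control set: buffer (low) and maximal DAMGO (high) / Measure: integrated baseline-normalised fluorescence ratio, converted to per-well B score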
TRPC6 inhibitor – mouse TRPC6 channel inhibitors, primary screen, cell-based, HEK293, membrane potential dye | Short transient receptor potential channel 6 (Mus musculus), Q61143 | ACh-evoked depolarization; hits give low values | B-score at 10 µM | hit rate 1.1% among 310,000 | AID 2553, 2010;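 active = B-score under library mean minus 3 SD, initial fluorescence not abnormally high, positive integrated signal ratio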;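 note: B-score derived from integrated fluorescence ratio over the kinetic read; more negative B-score means stronger inhibition of depolarization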
TRPC4 potent – positive allosteric modulators of TRPC4, primary screen, cell-based, mouse TRPC4beta, HEK293 mu-opioid, Fluo-4 calcium; Short transient receptor potential channel 4 (Mus musculus), Q9QUQ5; DAMGO EC20, Fluo-4 Ca2+ flux; hits give high values; B-score at 10 µM; hit rate 0.42% among 310,000; AID 2227, 2009;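 active = B-score of calcium response area above 5 SD of library B-scores, with initial fluorescence ratio within 5 SD of library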;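 note: B-score of integrated fluorescence ratio over time as area under calcium response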
Starred values were filed as active, the others as inactive; i = inactive. The list is not random: actives were taken first. Their share in the collection is about 2.3%.

SMILES	TRPC6 act	TRPC4 block	TRPC4 agonist	TRPC6 inhibitor	TRPC4 potent
COc1ccnc(Oc2ccccc2)c1C(N)=O	i	i	i	i	i
Cc1cccc(N2CCN(C(=O)CCCSc3nc4ccccc4[nH]3)CC2)c1C	i	i	i	i	i
CCOC(=O)C(C)c1n[nH]c(=O)c2ccccc12 (configuration not stated)	i	i	i	i	13*
C=CCn1c(NC(C)c2cc(Cl)ccc2O)nc2ccccc21 (configuration not stated)	i	-6*	i	i	i
c1csc(-c2nc3ccccn3c2NC2CCCCC2)c1	i	i	i	i	i
Cc1ccc2c(c1)N(CC(=O)N1CCN(C3CCCCC3)CC1)C(=O)CO2	i	i	i	i	10*
COC(=O)C1=C(C)N(Cc2ccccc2)C(=S)N[C@H]1c1ccccc1	i	-6*	i	i	i
NNC(=O)CCn1c2ccccc2c2ccccc21	i	i	i	i	i
Cc1cccc(C)c1-n1cccc1/C=C1\SC(=S)N(c2cccc(C(=O)O)c2)C1=O	i	-7*	i	i	i
CC(C)C(=O)Nc1ncc(Cc2ccc(Cl)cc2)s1	i	i	i	i	i
O=C1Nc2cc(C(=O)N3CCN(c4ccccc4F)CC3)ccc2NC1CSCc1ccccc1F (configuration not stated)	i	i	i	i	i
CCN1CCCC1CNC(=O)c1cc2c(-c3cccc(OC)c3)nn(C)c2s1 (configuration not stated)	i	i	i	i	i
O=C(COc1ccc(F)cc1Br)N1CCN(S(=O)(=O)/C=C/c2ccccc2)CC1	i	i	i	i	12*
COc1ccc(N(CC(=O)N2CCN(C)CC2)S(=O)(=O)c2cc(C)ccc2OC)cc1Cl	i	i	i	i	i
O=C(Nc1ccc(S(=O)(=O)NC2=NCCCCC2)cc1)c1ccc2ccccc2n1	i	i	i	i	i
CCOC(=O)C1(CC2CC2)CCN(Cc2cn[nH]c2-c2ccccc2)CC1	i	-8*	48*	i	i
CCOc1ccc(S(=O)(=O)N2CCCCC2)c(C)c1C	i	i	i	i	14*
CC1=CC(=O)C(C(C)C)=C/C1=N/OS(=O)(=O)c1ccccc1	i	i	i	i	21*
O=C(N(c1ccccc1)c1ccccc1)n1ccnc1	i	i	i	i	i
COc1cccc(N=Nc2c(N)[nH][nH]c2=O)c1	i	i	i	i	14*
COc1ccccc1C(=O)NCC(c1cccnc1)N(C)C (configuration not stated)	i	i	i	i	i
CCC1(C(=O)c2ccccc2)C(c2ccc([N+](=O)[O-])cc2)C1(C(=O)OC)C(=O)OC (configuration not stated)	i	-7*	i	i	i
CC(C)c1ccc(CN(C)CC(O)c2ccccc2)cc1 (configuration not stated)	i	i	i	i	i
Cc1ccc(SCCC(=O)NCCSCc2ccco2)cc1	i	i	i	i	i
CN(C)C(CNC(=O)c1cccs1)c1cccnc1 (configuration not stated)	i	i	i	i	i
CCCCCCCCn1ccc(=N)cc1	i	i	i	i	i
CCN1CCN(c2ccc(S(=O)(=O)N3CCCCC3)cc2NC(=O)c2ccccc2)CC1	i	i	i	i	i
S=C(NCCc1ccccn1)NC1CCCCC1	i	i	97*	i	i
CC(=O)NS(=O)(=O)c1ccc(NC(=O)c2ccc(Br)o2)cc1	i	i	i	i	i

Compound activity (PubChem BioAssay)
